Data reported in PMC6828636 (European Journal of Drug Metabolism and Pharmacokinetics, 2019).
Like-named read-outs stand apart in the source and are kept apart here.

Assays:
Format in all cases: in vitro ADME
OCT1 [1] = target: T1, OCT1 (Homo sapiens, UniProt O15245); experiment: OCT1 uptake inhibition in transfected HEK cells
T1 sequence (O15245 1-554): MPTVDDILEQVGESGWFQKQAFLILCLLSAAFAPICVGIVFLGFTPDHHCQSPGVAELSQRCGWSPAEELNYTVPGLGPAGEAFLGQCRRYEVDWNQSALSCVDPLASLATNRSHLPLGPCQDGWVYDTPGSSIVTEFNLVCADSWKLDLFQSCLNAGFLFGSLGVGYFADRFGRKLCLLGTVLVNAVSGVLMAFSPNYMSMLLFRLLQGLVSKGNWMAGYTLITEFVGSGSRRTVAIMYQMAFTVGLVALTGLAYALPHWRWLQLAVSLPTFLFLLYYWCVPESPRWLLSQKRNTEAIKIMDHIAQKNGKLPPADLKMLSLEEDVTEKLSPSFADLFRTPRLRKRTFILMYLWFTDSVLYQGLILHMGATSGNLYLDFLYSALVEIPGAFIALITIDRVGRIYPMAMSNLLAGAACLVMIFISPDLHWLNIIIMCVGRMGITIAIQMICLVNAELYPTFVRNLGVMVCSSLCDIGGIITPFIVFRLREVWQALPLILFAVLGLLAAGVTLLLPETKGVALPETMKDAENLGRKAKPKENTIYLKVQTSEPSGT
How it was run: (§1)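 HEK cells overexpressing NTCP, OAT1, OAT3, OATP2B1, OCT1 or OCT2 were incubated with probe substrate. Pairs were estrone 3-sulfate/cyclosporin A (NTCP), PAH/probenecid (OAT1), furosemide/probenecid (OAT3), estrone 3-sulfate/glibenclamide (OATP2B1), 3H-MPP+/decynium 22 (OCT1) and 3H-MPP+/imipramine (OCT2). IC50 was determined with and without test compound, at ≤50 µM for the parent and ≤10 µM for the metabolite.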

OCT2 = OCT2 (Homo sapiens, UniProt O15244); experiment: OCT2 uptake inhibition in transfected HEK cells
How it was run: as §1

MRP2 = MRP2 (Homo sapiens, UniProt Q92887); experiment: MRP2 inhibition in transfected HEK cells
How it was run: (§2)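 HEK cells were transfected with MRP2, MATE1 or MATE2-K. Pairs were CDCF/benzbromarone (MRP2), metformin/cimetidine (MATE1) and metformin/pyrimethamine (MATE2-K). Probe transport was assessed with and without test compound, and IC50 was determined.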

MATE1 = MATE1 (Homo sapiens, UniProt Q96FL8); experiment: MATE1 inhibition in transfected HEK cells
How it was run: as §2

CYP1A2 = target: T2, CYP1A2 (Homo sapiens, UniProt P05177); experiment: biochemical
T2 sequence (P05177 1-516): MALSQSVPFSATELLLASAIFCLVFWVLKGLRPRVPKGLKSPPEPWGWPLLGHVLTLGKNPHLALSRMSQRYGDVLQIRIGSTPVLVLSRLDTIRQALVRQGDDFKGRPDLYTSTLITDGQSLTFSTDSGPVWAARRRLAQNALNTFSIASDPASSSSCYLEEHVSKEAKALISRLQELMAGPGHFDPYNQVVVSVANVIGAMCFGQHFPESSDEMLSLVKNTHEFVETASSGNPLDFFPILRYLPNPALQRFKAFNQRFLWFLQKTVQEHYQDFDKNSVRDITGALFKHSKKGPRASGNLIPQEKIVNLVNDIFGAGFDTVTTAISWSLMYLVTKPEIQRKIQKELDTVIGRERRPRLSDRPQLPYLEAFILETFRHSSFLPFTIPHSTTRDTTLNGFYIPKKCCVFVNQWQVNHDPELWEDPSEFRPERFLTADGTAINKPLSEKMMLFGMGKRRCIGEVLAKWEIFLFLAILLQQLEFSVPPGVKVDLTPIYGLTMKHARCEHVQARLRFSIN

CYP2C8 = target: T3, CYP2C8 (Homo sapiens, UniProt P10632); experiment: CYP2C8 inhibition in human liver microsomes
T3 sequence (P10632 1-490): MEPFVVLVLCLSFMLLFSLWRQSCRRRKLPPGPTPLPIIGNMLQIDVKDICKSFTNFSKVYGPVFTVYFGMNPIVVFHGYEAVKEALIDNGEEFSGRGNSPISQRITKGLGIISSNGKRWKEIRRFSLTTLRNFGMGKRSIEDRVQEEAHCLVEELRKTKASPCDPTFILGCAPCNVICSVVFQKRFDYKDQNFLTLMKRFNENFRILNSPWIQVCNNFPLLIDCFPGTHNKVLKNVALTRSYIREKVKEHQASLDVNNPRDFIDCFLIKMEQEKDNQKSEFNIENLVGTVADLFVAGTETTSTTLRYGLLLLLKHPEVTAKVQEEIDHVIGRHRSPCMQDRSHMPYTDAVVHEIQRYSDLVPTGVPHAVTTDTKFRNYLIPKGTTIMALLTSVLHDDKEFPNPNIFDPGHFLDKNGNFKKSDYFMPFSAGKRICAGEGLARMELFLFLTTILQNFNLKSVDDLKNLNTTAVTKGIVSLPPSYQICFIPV
How it was run: (§3)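 Pooled human liver microsomes were incubated with standard CYP-selective substrates, with and without test compound at 0.03–100 μM. Standard selective inhibitors for each isoform ran in parallel as positive controls. Read-out was IC50. For CYP3A4 only, time-dependent inhibition was also tested after 30 min preincubation, using midazolam and testosterone as substrates.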

CYP2C19 = CYP2C19 (Homo sapiens, UniProt P33261); experiment: CYP2C19 inhibition in human liver microsomes
How it was run: as §3

CYP2D6 = CYP2D6 (Homo sapiens, UniProt P10635); experiment: CYP2D6 inhibition in human liver microsomes
How it was run: as §3

CYP2E1 = CYP2E1 (Homo sapiens, UniProt P05181); experiment: CYP2E1 inhibition in human liver microsomes
How it was run: as §3

CYP3A4 = CYP3A4 induction in primary-cultured human hepatocytes; conditions: for induction of CYP3A4 enzymatic activity: three donors, 3 days dosing, 0.005–10 mg/l
OCT1 [2] = target: T1, OCT1; experiment: Cellular uptake in OCT1-transfected HEK cells; conditions: not affected by decynium-22
How it was run: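 Cellular uptake of test compound was measured in HEK cells transfected to overexpress OATP1B1, OATP1B3 or OCT1. Vector-control cells were run in parallel. Standard inhibitors and probe substrates were included; decynium-22 served as OCT1 inhibitor, rifamycin as OATP inhibitor.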

CYP2C19, sequence (P33261 whole entry): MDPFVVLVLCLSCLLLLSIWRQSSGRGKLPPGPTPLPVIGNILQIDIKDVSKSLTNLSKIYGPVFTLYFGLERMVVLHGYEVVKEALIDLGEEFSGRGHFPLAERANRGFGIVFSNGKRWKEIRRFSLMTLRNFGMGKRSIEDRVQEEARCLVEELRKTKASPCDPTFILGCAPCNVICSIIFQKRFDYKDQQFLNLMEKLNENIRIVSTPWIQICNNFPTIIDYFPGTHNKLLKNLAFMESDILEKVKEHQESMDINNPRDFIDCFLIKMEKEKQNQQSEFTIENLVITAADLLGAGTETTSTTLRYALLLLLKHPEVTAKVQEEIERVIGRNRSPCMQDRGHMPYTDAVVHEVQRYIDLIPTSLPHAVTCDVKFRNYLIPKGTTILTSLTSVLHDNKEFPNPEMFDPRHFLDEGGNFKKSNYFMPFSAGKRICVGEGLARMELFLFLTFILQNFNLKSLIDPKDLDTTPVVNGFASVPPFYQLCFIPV
CYP2D6, sequence (P10635 whole entry): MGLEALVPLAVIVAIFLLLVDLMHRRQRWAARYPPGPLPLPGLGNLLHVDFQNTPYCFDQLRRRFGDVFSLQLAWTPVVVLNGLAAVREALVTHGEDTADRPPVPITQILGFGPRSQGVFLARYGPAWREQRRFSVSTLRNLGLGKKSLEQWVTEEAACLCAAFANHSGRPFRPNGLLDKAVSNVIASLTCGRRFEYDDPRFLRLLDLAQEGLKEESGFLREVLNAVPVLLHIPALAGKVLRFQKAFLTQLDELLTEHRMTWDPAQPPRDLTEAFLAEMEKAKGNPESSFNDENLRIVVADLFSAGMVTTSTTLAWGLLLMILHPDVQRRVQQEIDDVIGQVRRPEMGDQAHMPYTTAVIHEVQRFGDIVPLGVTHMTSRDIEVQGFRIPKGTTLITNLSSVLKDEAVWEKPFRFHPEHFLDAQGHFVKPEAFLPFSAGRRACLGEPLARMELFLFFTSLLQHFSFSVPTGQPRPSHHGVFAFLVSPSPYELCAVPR
OCT2, sequence (O15244 whole entry): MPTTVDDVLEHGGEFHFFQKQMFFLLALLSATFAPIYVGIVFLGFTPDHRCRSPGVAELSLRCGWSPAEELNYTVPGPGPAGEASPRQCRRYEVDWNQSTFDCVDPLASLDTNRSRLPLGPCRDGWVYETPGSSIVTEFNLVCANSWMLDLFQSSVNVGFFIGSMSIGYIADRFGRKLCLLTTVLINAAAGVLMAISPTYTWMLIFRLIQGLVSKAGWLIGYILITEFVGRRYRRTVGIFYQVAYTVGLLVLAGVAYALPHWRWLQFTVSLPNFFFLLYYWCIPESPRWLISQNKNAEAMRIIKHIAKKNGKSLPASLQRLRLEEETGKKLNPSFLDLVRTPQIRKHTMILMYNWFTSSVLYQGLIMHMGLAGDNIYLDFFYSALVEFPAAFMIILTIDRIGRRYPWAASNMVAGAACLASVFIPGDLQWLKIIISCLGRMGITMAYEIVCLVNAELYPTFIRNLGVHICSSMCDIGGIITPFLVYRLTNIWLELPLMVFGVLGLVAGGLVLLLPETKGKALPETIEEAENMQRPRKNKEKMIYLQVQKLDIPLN
MRP2, sequence (Q92887 whole entry): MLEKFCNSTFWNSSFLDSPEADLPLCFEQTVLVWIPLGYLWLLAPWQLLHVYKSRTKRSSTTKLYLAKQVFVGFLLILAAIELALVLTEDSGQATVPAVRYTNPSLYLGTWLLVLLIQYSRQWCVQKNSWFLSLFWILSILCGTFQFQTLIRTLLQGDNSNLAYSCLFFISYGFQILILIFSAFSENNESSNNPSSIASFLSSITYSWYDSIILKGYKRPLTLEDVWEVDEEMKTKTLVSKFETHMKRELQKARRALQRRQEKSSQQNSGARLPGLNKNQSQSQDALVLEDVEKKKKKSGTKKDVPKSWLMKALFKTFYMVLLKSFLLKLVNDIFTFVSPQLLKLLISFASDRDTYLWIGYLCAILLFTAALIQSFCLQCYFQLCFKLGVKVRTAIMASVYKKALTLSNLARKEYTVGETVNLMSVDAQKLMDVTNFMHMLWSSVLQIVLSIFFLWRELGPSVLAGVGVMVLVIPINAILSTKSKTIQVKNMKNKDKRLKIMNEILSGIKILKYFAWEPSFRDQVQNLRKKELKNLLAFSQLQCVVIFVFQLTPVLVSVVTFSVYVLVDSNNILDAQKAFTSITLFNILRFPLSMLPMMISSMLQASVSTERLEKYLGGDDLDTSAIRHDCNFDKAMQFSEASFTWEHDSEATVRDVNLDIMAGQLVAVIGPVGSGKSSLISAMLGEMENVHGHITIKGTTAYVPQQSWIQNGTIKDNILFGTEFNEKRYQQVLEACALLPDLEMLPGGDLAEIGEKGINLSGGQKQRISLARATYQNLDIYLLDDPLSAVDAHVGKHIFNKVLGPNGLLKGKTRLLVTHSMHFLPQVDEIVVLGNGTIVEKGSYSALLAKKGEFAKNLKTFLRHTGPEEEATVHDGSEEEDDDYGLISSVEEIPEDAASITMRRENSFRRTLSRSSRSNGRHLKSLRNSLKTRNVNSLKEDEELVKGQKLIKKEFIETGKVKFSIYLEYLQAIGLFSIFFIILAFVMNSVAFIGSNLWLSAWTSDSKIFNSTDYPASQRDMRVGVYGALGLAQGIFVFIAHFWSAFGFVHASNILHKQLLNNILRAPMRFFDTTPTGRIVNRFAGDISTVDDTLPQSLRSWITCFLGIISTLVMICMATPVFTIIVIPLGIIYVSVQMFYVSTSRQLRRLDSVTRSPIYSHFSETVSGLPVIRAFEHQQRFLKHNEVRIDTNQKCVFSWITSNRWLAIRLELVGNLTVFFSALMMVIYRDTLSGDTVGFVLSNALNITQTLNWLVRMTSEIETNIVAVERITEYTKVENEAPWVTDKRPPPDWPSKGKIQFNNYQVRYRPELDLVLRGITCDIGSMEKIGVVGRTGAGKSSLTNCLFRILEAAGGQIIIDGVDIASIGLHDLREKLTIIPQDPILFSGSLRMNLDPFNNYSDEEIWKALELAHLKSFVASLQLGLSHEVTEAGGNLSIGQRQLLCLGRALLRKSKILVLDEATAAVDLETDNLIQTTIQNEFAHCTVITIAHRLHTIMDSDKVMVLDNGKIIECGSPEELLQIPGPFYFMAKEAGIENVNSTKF
CYP2E1, sequence (P05181 whole entry): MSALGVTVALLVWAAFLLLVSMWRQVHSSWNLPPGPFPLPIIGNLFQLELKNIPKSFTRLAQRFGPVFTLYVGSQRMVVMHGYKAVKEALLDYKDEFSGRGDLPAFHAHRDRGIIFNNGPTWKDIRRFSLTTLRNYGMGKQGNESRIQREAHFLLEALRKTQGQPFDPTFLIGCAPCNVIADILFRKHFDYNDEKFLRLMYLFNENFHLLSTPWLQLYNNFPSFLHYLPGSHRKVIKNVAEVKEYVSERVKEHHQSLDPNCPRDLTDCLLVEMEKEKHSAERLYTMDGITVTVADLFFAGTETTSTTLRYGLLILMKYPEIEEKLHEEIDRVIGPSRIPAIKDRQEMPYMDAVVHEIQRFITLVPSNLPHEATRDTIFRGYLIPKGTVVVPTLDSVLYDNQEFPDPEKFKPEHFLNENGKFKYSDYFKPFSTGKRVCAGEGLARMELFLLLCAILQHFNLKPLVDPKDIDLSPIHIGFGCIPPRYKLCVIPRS
MATE1, sequence (Q96FL8 whole entry): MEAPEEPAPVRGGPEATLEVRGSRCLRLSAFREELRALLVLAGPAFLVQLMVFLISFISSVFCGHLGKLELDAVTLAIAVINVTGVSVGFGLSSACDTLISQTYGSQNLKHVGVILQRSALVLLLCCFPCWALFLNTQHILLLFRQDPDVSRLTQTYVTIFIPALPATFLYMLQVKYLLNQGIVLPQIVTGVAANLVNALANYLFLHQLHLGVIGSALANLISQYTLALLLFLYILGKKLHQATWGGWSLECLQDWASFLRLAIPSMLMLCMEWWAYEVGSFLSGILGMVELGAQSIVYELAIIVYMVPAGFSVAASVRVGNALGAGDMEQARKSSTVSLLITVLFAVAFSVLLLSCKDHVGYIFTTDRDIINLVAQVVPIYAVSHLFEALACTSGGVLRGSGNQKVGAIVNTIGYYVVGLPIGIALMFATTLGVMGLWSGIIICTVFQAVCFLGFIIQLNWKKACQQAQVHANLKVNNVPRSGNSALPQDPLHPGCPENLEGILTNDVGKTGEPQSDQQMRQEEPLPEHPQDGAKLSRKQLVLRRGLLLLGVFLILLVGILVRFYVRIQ

Compound: CC(O)c1cc(C(=O)N[C@@H](C)Cn2ccc(-c3ccc(C#N)c(Cl)c3)n2)[nH]n1 (some centres unmarked) [Darolutamide, darolutamide]
- IC50 (OCT1 [1]): > 50 µM
- IC50 (OCT2): > 50 µM
- IC50 (MRP2): > 50 µM
- IC50 (MATE1): 32.3 µM
- IC50 (CYP1A2): > 100 µM
- IC50 (CYP2C8): > 100 µM
- IC50 (CYP2C19): 64.1 µM
- IC50 (CYP2D6): 81.9 µM
- IC50 (CYP2E1): > 100 µM
- CYP3A4 induction as % of rifampicin response (CYP3A4): 28%
- induction of CYP3A4 enzymatic activity (CYP3A4): ≤ 5.3 fold
- uptake in OCT1-transfected HEK cells (OCT1 [2]): no uptake

Compound: CC(=O)c1cc(C(=O)N[C@@H](C)Cn2ccc(-c3ccc(C#N)c(Cl)c3)n2)[nH]n1 [Keto-darolutamide, keto-darolutamide]
- IC50 (OCT1 [1]; read-out: IC50, OCT1, HEK cells, substrate 3H-MPP+, reference decynium 22): > 10 µM
- IC50 (OCT2; read-out: IC50, OCT2, HEK cells, substrate 3H-MPP+, reference imipramine): > 2 µM
- IC50 (MRP2; read-out: IC50, MRP2, HEK cells, substrate CDCF, reference benzbromarone): > 10 µM
- IC50 (MATE1; read-out: IC50, MATE1, HEK cells, substrate metformin, reference cimetidine): > 10 µM
- IC50 (CYP1A2; read-out: IC50, CYP1A2, human liver microsomes, substrate phenacetin): > 100 µM
- IC50 (CYP2C8; read-out: IC50, CYP2C8, human liver microsomes, substrate paclitaxel): 48.6 µM
- IC50 (CYP2C19; read-out: IC50, CYP2C19, human liver microsomes, substrate S-mephenytoin): 39.5 µM
- IC50 (CYP2D6; read-out: IC50, CYP2D6, human liver microsomes, substrate bufuralol): 51.9 µM
- IC50 (CYP2E1; read-out: IC50, CYP2E1, human liver microsomes, substrate chlorzoxazone): > 100 µM
- induction of CYP3A4 enzymatic activity (CYP3A4): ≤ 5.4 fold
- uptake in OCT1-transfected HEK cells (OCT1 [2]): no uptake
